In ChEMBL document CHEMBL1138885, “Further structural exploration of trisubstituted asymmetric pyran derivatives (2S,4R,5R)-2-benzhydryl-5-benzylamino-tetrahydropyran-4-ol and their corresponding disubstituted (3S,6S) pyran derivatives: a proposed pharmacophore model for high-affinity interaction with the dopamine, serotonin, and …” (J Med Chem, 2006):
pKi: −log10 of the molar value.

How the values were obtained:
Assay type in all cases: tissue-based
[1] = biological target: T1, Sodium-dependent dopamine transporter (Rattus norvegicus, UniProt P23977); assay: Inhibition of [3H]WIN-35428 binding to rat striatum DAT
In short: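 DAT radioligand binding with nonspecific binding defined by cocaine. Compounds dissolved in DMSO, diluted in 10% (v/v) DMSO, final 0.5% DMSO. At least five concentrations, each in triplicate, spaced evenly around the IC50.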

[2] = biological target: T1, Sodium-dependent dopamine transporter; assay: Inhibition of DAT-mediated [3H]DA uptake in rat striatum
In short: (§1)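 [3H]DA, [3H]5-HT or [3H]NE accumulation measured; SERT and NET uptake in rat cerebral cortex. Nonspecific uptake defined with cocaine (DAT), citalopram (SERT) or desipramine (NET). Three to eight independent experiments in triplicate, mean ± SEM.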

[3] = biological target: Norepinephrine transporter (Rattus norvegicus, UniProt Q9WTR4); assay: Inhibition of NET-mediated [3H]NE uptake in rat cerebral cortex; in short: as §1
[4] = biological target: Sodium-dependent serotonin transporter (Rattus norvegicus, UniProt P31652); assay: Inhibition of SERT-mediated [3H]5-HT uptake in rat cerebral cortex; in short: as §1
Chain of Sodium-dependent serotonin transporter (P31652 whole entry): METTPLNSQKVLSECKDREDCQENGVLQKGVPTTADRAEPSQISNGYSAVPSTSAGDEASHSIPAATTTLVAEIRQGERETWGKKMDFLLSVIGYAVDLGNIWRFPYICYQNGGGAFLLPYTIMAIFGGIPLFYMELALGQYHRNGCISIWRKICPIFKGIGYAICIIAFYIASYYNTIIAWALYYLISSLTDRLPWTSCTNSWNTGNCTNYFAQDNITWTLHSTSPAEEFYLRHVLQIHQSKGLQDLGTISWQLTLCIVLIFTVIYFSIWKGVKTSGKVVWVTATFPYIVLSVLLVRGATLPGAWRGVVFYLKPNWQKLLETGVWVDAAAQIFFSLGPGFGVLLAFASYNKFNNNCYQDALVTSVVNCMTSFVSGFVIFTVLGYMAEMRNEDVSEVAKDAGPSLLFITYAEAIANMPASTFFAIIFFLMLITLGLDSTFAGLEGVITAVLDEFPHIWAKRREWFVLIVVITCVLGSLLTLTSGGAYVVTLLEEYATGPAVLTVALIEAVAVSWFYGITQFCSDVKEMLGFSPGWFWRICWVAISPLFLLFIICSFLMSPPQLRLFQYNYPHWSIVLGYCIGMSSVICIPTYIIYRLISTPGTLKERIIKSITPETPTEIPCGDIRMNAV

T1 sequence (P23977 whole entry): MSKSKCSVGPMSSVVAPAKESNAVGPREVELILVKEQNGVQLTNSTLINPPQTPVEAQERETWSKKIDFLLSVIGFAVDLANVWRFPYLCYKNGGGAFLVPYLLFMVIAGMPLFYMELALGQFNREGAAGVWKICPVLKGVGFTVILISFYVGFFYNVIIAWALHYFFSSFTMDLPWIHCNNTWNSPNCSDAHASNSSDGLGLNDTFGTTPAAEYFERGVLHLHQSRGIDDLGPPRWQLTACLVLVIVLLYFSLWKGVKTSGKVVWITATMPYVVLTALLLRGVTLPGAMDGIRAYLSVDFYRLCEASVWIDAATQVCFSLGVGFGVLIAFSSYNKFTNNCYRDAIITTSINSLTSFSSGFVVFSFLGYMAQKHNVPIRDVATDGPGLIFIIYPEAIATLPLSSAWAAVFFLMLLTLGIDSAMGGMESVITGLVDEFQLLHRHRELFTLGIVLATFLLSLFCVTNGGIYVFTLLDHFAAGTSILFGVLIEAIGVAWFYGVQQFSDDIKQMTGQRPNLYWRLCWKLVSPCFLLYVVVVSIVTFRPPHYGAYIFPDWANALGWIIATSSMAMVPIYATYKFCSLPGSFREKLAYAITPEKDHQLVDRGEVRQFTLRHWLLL
Chain of Norepinephrine transporter (Q9WTR4 whole entry): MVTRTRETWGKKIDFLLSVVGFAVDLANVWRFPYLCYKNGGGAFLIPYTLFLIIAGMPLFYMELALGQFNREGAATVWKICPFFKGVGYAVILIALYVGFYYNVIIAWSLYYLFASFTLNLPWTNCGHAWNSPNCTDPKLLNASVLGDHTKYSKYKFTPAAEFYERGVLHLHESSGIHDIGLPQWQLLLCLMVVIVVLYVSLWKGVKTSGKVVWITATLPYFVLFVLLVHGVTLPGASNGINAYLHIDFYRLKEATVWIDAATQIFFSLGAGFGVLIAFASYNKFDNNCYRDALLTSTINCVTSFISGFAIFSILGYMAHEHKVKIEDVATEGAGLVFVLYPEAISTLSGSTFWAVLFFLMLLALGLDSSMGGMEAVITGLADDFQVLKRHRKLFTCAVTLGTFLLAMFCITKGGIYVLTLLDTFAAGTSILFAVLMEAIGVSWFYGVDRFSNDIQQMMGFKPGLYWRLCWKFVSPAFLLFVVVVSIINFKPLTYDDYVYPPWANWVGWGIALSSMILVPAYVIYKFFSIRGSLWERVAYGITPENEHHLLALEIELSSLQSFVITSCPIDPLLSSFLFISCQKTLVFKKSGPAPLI

SMILES: c1ccc(C(c2ccccc2)[C@@H]2CC[C@H](NCc3ccc4[nH]ccc4c3)CO2)cc1
- pKi [1]: 6.47
- pKi [2]: 6.67
- pKi [3]: 8.18
- pKi [4]: 7.84

SMILES: O=[N+]([O-])c1ccc(CN[C@@H]2CC[C@H](C(c3ccccc3)c3ccccc3)OC2)cc1
- pKi [1]: 7.19
- pKi [2]: 7.22

SMILES: O[C@@H]1C[C@@H](C(c2ccccc2)c2ccccc2)OC[C@H]1NCc1ccc2[nH]ccc2c1
- pKi [1]: 6.24
- pKi [2]: 6.92
- pKi [3]: 8.67

SMILES: Oc1ccc(CN[C@@H]2CC[C@H](C(c3ccccc3)c3ccccc3)OC2)cc1
- pKi [1]: 6.94
- pKi [2]: 7.17
- pKi [4]: 6.73

SMILES: Oc1ccc(CN[C@H]2CC[C@@H](C(c3ccccc3)c3ccccc3)OC2)cc1
- pKi [1]: 6.65
- pKi [2]: 7.07
- pKi [4]: 7.42

SMILES: O=[N+]([O-])c1ccc(CN[C@H]2CC[C@@H](C(c3ccccc3)c3ccccc3)OC2)cc1
- pKi [1]: 7.42
- pKi [2]: 7.46

SMILES: Oc1ccc(CN[C@@H]2CO[C@H](C(c3ccccc3)c3ccccc3)C[C@H]2O)cc1
- pKi [3]: 7.98

SMILES: O[C@@H]1C[C@@H](C(c2ccccc2)c2ccccc2)OC[C@H]1NCc1ccccc1
- pKi [1]: 5.82
- pKi [2]: 6.35
- pKi [4]: 6.15

SMILES: c1ccc(C(c2ccccc2)[C@H]2CC[C@@H](NCc3ccc4[nH]ccc4c3)CO2)cc1
- pKi [1]: 6.33
- pKi [2]: 6.85
- pKi [3]: 7.81
- pKi [4]: 7.93

SMILES: Oc1ccc(CN[C@H]2CO[C@@H](C(c3ccccc3)c3ccccc3)C[C@@H]2O)cc1
- pKi [3]: 7.03

SMILES: O[C@H]1C[C@H](C(c2ccccc2)c2ccccc2)OC[C@@H]1NCc1ccc2[nH]ccc2c1
- pKi [1]: 6.40
- pKi [2]: 6.74
- pKi [3]: 7.88
